Eleven molecules from ChEMBL document CHEMBL1641594, “Cytotoxicity of new polyfluorinated 1,4-naphtoquinones with diverse substituents in the quinone moiety” (Bioorg Med Chem, 2011) can be followed below.

The subject of data set [1] is RPMI-8226. Briefly: Ratio of compound IC50 to F-Cpd5 IC50 for human RPMI8226 cells. The format is functional, cell-based.
The test system of data set [2] is MCF7. Briefly: Ratio of compound IC50 to F-Cpd5 IC50 for human MCF7 cells. Type of data set: functional, cell-based.
Data set [3] deals with RPMI-8226. The data set is described as follows: Cytotoxicity against human RPMI8226 cells after 72 hrs by MTT assay. Type of data set: functional, cell-based. The conditions noted are these: RPMI-8226, 72 h. The procedure, abridged: (§1)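 RPMI 8226, MCF-7, LMTK and primary mouse fibroblasts (PMF) were seeded at ~2000 cells per well and preincubated 24 h at 37 °C, 5% CO2, in IMDM or RPMI 1640. Compounds were then added and cells incubated a further 72 h. Viable cells were quantified by MTT colorimetric assay, and the concentration giving 50% growth inhibition (IC50) was derived. Values are mean ± SD of at least three independent experiments.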

Data set [4] relates to MCF7. Briefly: Cytotoxicity against human MCF7 cells after 72 hrs by MTT assay. The conditions noted are these: MCF7, 72 h. Type of data set: functional, cell-based. The essentials: as §1
Data set [5] in a line: Cytotoxicity against mouse LMTK cells after 72 hrs by MTT assay. The format is cell-based. The note with it: L-M(TK-). The essentials: as §1
Data set [6] is described as follows: Cytotoxicity against PMF after 72 hrs by MTT assay. Further details: species or system Mus musculus. The procedure, abridged: as §1
Data set [7] has as its system MCF7. Briefly: Ratio of IC50 for human MCF7 cellss to IC50 for human RPMI8226 cells. Type of data set: functional.
In data set [8] the test system is Salmonella typhimurium. Briefly: Reduction of spontaneous mutagenesis in histidine-dependent Salmonella Typhimurium TA102 harboring histidine operon mutant assessed as concentration required to suppress 100% to 50% mutagenesis after 48 hrs by Ames test. The format is functional, organism-based, Salmonella enterica subsp. enterica serovar Typhimurium. The note with it: Salmonella enterica, TA102, 48 h. The essentials: (§2)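 S. typhimurium TA102 Ames test without metabolic activation. Single colony grown 15 h at 37 °C with shaking in LB with ampicillin (50 µg/ml) and tetracycline (2 µg/ml). Overnight culture mixed with compound at varied concentrations, with or without 3 mM H2O2, in 0.6% top agar at 42 °C. Poured onto minimal 0.2% glucose plates, incubated 48 h at 37 °C, revertants counted. Untreated revertant count set as 100%. At least three independent experiments.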

For data set [9], the system named is Salmonella typhimurium. The data set is described as follows: Reduction of spontaneous mutagenesis in histidine-dependent Salmonella Typhimurium TA102 harboring histidine operon mutant assessed as inhibition of H2O2-induced formation of mutants from 100% to 50% of revertants after 48 hrs by Ames test. Type of data set: functional, organism-based, Salmonella enterica subsp. enterica serovar Typhimurium. The note with it: Salmonella enterica, TA102, 48 h. The essentials: as §2

For data set [10], the system named is Salmonella typhimurium. Briefly: Reduction of spontaneous mutagenesis in histidine-dependent Salmonella Typhimurium TA102 harboring histidine operon mutant assessed as inhibition of H2O2-induced formation of mutants from 150% to 100% of revertants after 48 hrs by Ames test. The note with it: Salmonella enterica, TA102, 48 h. Type of data set: functional, organism-based, Salmonella enterica subsp. enterica serovar Typhimurium. The procedure, abridged: as §2

The nature of data set [11]: Cytotoxicity against PMF at 25 ug/ml after 72 hrs by MTT assay. The conditions noted are these: mouse, PMF cells; read-out: INH. The essentials: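 Cells (~2000 per well) were preincubated 24 h at 37 °C, 5% CO2, in IMDM or RPMI 1640, then exposed to compound for 72 h with MTT read-out. Where cytotoxicity was low, percent growth inhibition at the highest concentration tested was recorded instead of an IC50. Values are mean ± SD of at least three independent experiments.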

Data set [12] can be described thus: Cytotoxicity against mouse LMTK cells at 30 uM after 72 hrs by MTT assay. Type of data set: cell-based.
The nature of data set [13]: Cytotoxicity against PMF at 25 ug/ml after 72 hrs by MTT assay. The conditions noted are these: mouse.

pIC50: −log10 of the molar value.

As to `CCNC1=C(F)C(=O)c2c(F)c(F)c(F)c(F)c2C1=O`, the “Ratio IC50” value in the data set with RPMI-8226 [1] and in the data set on MCF7 [2] was 2 in each case.

`CCN(CC)C1=C(F)C(=O)c2c(F)c(F)c(F)c(F)c2C1=O`: the “Ratio IC50” value in the data set with RPMI-8226 [1] and with MCF7 [2] was 2 each time.

`COC1=C(OC)C(=O)c2c(F)c(F)c(F)c(F)c2C1=O`: the pIC50 was 6.02 in the data set with RPMI-8226 [3]; 5.22 with MCF7 [4]; 5.07 in [5]; 4.72 in data set [6]; 3.70 in the data set with Salmonella typhimurium [8]; 4.27 in the data set with Salmonella typhimurium [9]. Besides, the pIC50 in the data set with Salmonella typhimurium [10] is 4.42. Moreover, the “Ratio IC50” value with MCF7 [2] was determined as 13; in the data set with MCF7 [7], 6.

`O=C1C(F)=C(N(CCO)CCO)C(=O)c2c(F)c(F)c(F)c(F)c21`: the pIC50 with RPMI-8226 [3] was 5.29; in the data set on MCF7 [4] it was 5.12; in [5] it was 4.28; in data set [6], 4.47; in the data set with Salmonella typhimurium [8] it was 3.56; in the data set with Salmonella typhimurium [9], 4.34. Further, the pIC50 in the data set on Salmonella typhimurium [10] is 5.54. Further, the “Ratio IC50” value in the data set on MCF7 [2] is 13.

For the molecule `CC(C)(C)NC1=C(F)C(=O)c2c(F)c(F)c(F)c(F)c2C1=O`, the “Ratio IC50” value with RPMI-8226 [1] and in the data set on MCF7 [2] was 2 each time.

On to `O=C1C(F)=C(N2CCOCC2)C(=O)c2c(F)c(F)c(F)c(F)c21`, for which the pIC50 with RPMI-8226 [3] was 5.22; with MCF7 [4] it was 5.24; in data set [5] it was 4.52; in the data set with Salmonella typhimurium [8] it was 3.88; with Salmonella typhimurium [9] it was 3.77; with Salmonella typhimurium [10], 4.27. For the same molecule, in [11], the cytotoxicity at 72 h, 25 ug/ml worked out at 45%. Moreover, in the data set with MCF7 [2], the “Ratio IC50” value is listed as 13. The molecule also returned an Activity in data set [12] of 50%. Besides, the “activity at 25 ug/ml” value in data set [13] was found to be 45%.

Consider `CN(CCO)C1=C(F)C(=O)c2c(F)c(F)c(F)c(F)c2C1=O`, for which the pIC50 was 5.25 in the data set with RPMI-8226 [3]; 5.62 in the data set on MCF7 [4]; 4.35 in data set [5]; 4.60 in [6]; 4.42 in the data set on Salmonella typhimurium [8]; 4.52 in the data set on Salmonella typhimurium [9]. Moreover, the pIC50 in the data set with Salmonella typhimurium [10] was 5.47. Moreover, the “Ratio IC50” value in the data set with MCF7 [2] was 13.

Take `COC1=C(F)C(=O)c2c(F)c(F)c(F)c(F)c2C1=O`: the pIC50 with RPMI-8226 [3] is 5.40; in the data set on MCF7 [4] it was 4.58; in data set [5], 4.86; in data set [6] it was 5.05; with Salmonella typhimurium [8], 4.41; in the data set on Salmonella typhimurium [9], 4.70. The negative logarithm of the IC50 (pIC50) in the data set with Salmonella typhimurium [10] was 5.55.

In the case of `O=C1C=C(SCCO)C(=O)c2c(F)c(F)c(F)c(F)c21`, the pIC50 with RPMI-8226 [3] is 5.54; in the data set with MCF7 [4] it was 4.89; in [5], 4.60; in data set [6] it was 4.52; with Salmonella typhimurium [8], 4.58; with Salmonella typhimurium [9] it was 4.63. Further, the pIC50 with Salmonella typhimurium [10] was 4.90. The “Ratio IC50” value with RPMI-8226 [1] was 5.3.

In the case of `O=C1C(F)=C(NCCO)C(=O)c2c(F)c(F)c(F)c(F)c21`, the pIC50 was 5.92 in the data set with RPMI-8226 [3]; 5.24 in the data set on MCF7 [4]; 4.93 in [5]; 5.48 in [6]; 4.27 in the data set on Salmonella typhimurium [8]; 4.35 in the data set with Salmonella typhimurium [9]. Further, the negative logarithm of the IC50 (pIC50) with Salmonella typhimurium [10] was 4.59. The “Ratio IC50” value with MCF7 [2] is 13; in the data set on MCF7 [7], 4.8.

With `O=C1C(F)=C(Nc2ccccc2)C(=O)c2c(F)c(F)c(F)c(F)c21`, the “Ratio IC50” value in the data set with RPMI-8226 [1] and in the data set on MCF7 [2] was 2 in each case.
